Test results: ChEMBL document CHEMBL4689842, “EUbOPEN Chemogenomics Library wave 1” (2021)

Tested on: Fibroblast
Assay: Multiplex assay against human fibroblast
Format: toxicity, cell-based
In short: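 Phenotypes for tubulin, mitochondrial mass and membrane permeability are expressed as per cents of healthy-nucleus cells. Cells were stained live at seeding with Hoechst33342, BioTracker Green Microtubule Cytoskeleton Dye, MitoTracker Red and Annexin V Alexa Fluor 680, then imaged after compound addition on a CQ1 microscope at 37°C and 5% CO2. Machine-learning gating in CellPathfinder separated Hoechst high-intensity objects from normal cells, divided normal cells by nuclear state (healthy, pyknosed, fragmented) and divided pyknosed cells into mitotic or apoptotic.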

[1] = 12 h, 1 µM, compound concentration 1 uM, replicate 1
[2] = 12 h, 1 µM, compound concentration 1 uM, replicate 2
[3] = 12 h, 10 µM, compound concentration 10 uM, replicate 1
[4] = 12 h, 10 µM, compound concentration 10 uM, replicate 2
[5] = 24 h, 1 µM, compound concentration 1 uM, replicate 1
[6] = 24 h, 1 µM, compound concentration 1 uM, replicate 2
[7] = 24 h, 10 µM, compound concentration 10 uM, replicate 1
[8] = 24 h, 10 µM, compound concentration 10 uM, replicate 2
[9] = 48 h, 1 µM, compound concentration 1 uM, replicate 1
[10] = 48 h, 1 µM, compound concentration 1 uM, replicate 2
[11] = 48 h, 10 µM, compound concentration 10 uM, replicate 1
[12] = 48 h, 10 µM, compound concentration 10 uM, replicate 2

## COc1cc2c(NC3CCN(C(C)C)CC3)nc(N3CCC(F)(F)CC3)nc2cc1OCCCN1CCCC1
[1]
  Population Apoptotic (%): 70%
  Population Fragmented Nuclei (%): 30%
  Population Healthy Nuclei (%): 48%
  Population Hoechst High Intensity Objects (%): 11%
  Population Membrane Permeable-Phenotype (%): 16%
  Population Mitochondria Different-Phenotype (%): 11%
  Population Mitotic Cells (%): 29%
  Population Normal (%): 88%
  Population Pyknosed Nuclei (%): 21%
  Population Tubulin-Different-Phenotype (%): 38%
  Total Cell Count: 127
[2]
  Population Apoptotic (%): 30%
  Population Fragmented Nuclei (%): 20%
  Population Healthy Nuclei (%): 67%
  Population Hoechst High Intensity Objects (%): 5%
  Population Membrane Permeable-Phenotype (%): 3%
  Population Mitochondria Different-Phenotype (%): 22%
  Population Mitotic Cells (%): 70%
  Population Normal (%): 94%
  Population Pyknosed Nuclei (%): 11%
  Population Tubulin-Different-Phenotype (%): 19%
  Total Cell Count: 105
[3]
  Population Apoptotic (%): 61%
  Population Fragmented Nuclei (%): 16%
  Population Healthy Nuclei (%): 47%
  Population Hoechst High Intensity Objects (%): 33%
  Population Membrane Permeable-Phenotype (%): 10%
  Population Mitochondria Different-Phenotype (%): 13%
  Population Mitotic Cells (%): 38%
  Population Normal (%): 66%
  Population Pyknosed Nuclei (%): 35%
  Population Tubulin-Different-Phenotype (%): 35%
  Total Cell Count: 239
[4]
  Population Apoptotic (%): 66%
  Population Fragmented Nuclei (%): 11%
  Population Healthy Nuclei (%): 76%
  Population Hoechst High Intensity Objects (%): 8%
  Population Membrane Permeable-Phenotype (%): 66%
  Population Mitochondria Different-Phenotype (%): 97%
  Population Mitotic Cells (%): 33%
  Population Normal (%): 91%
  Population Pyknosed Nuclei (%): 11%
  Population Tubulin-Different-Phenotype (%): 97%
  Total Cell Count: 89
[5]
  Population Apoptotic (%): 65%
  Population Fragmented Nuclei (%): 35%
  Population Healthy Nuclei (%): 47%
  Population Hoechst High Intensity Objects (%): 20%
  Population Membrane Permeable-Phenotype (%): 15%
  Population Mitochondria Different-Phenotype (%): 4%
  Population Mitotic Cells (%): 34%
  Population Normal (%): 79%
  Population Pyknosed Nuclei (%): 17%
  Population Tubulin-Different-Phenotype (%): 34%
  Total Cell Count: 167
[6]
  Population Apoptotic (%): 29%
  Population Fragmented Nuclei (%): 14%
  Population Healthy Nuclei (%): 68%
  Population Hoechst High Intensity Objects (%): 8%
  Population Membrane Permeable-Phenotype (%): 2%
  Population Mitochondria Different-Phenotype (%): 7%
  Population Mitotic Cells (%): 70%
  Population Normal (%): 91%
  Population Pyknosed Nuclei (%): 16%
  Population Tubulin-Different-Phenotype (%): 12%
  Total Cell Count: 113
[7]
  Population Apoptotic (%): 63%
  Population Fragmented Nuclei (%): 22%
  Population Healthy Nuclei (%): 42%
  Population Hoechst High Intensity Objects (%): 37%
  Population Membrane Permeable-Phenotype (%): 4%
  Population Mitochondria Different-Phenotype (%): 9%
  Population Mitotic Cells (%): 36%
  Population Normal (%): 62%
  Population Pyknosed Nuclei (%): 35%
  Population Tubulin-Different-Phenotype (%): 43%
  Total Cell Count: 271
[8]
  Population Apoptotic (%): 90%
  Population Fragmented Nuclei (%): 18%
  Population Healthy Nuclei (%): 59%
  Population Hoechst High Intensity Objects (%): 7%
  Population Membrane Permeable-Phenotype (%): 82%
  Population Mitochondria Different-Phenotype (%): 100%
  Population Mitotic Cells (%): 9%
  Population Normal (%): 92%
  Population Pyknosed Nuclei (%): 22%
  Population Tubulin-Different-Phenotype (%): 96%
  Total Cell Count: 112
[9]
  Population Apoptotic (%): 52%
  Population Fragmented Nuclei (%): 44%
  Population Healthy Nuclei (%): 43%
  Population Hoechst High Intensity Objects (%): 26%
  Population Membrane Permeable-Phenotype (%): 12%
  Population Mitochondria Different-Phenotype (%): 2%
  Population Mitotic Cells (%): 47%
  Population Normal (%): 73%
  Population Pyknosed Nuclei (%): 12%
  Population Tubulin-Different-Phenotype (%): 29%
  Total Cell Count: 231
[10]
  Population Apoptotic (%): 69%
  Population Fragmented Nuclei (%): 47%
  Population Healthy Nuclei (%): 44%
  Population Hoechst High Intensity Objects (%): 34%
  Population Membrane Permeable-Phenotype (%): 6%
  Population Mitochondria Different-Phenotype (%): 0%
  Population Mitotic Cells (%): 30%
  Population Normal (%): 65%
  Population Pyknosed Nuclei (%): 7%
  Population Tubulin-Different-Phenotype (%): 20%
  Total Cell Count: 249
[11]
  Population Apoptotic (%): 37%
  Population Fragmented Nuclei (%): 19%
  Population Healthy Nuclei (%): 45%
  Population Hoechst High Intensity Objects (%): 41%
  Population Membrane Permeable-Phenotype (%): 6%
  Population Mitochondria Different-Phenotype (%): 5%
  Population Mitotic Cells (%): 62%
  Population Normal (%): 58%
  Population Pyknosed Nuclei (%): 35%
  Population Tubulin-Different-Phenotype (%): 32%
  Total Cell Count: 362
[12]
  Population Apoptotic (%): 23%
  Population Fragmented Nuclei (%): 22%
  Population Hoechst High Intensity Objects (%): 47%
  Population Membrane Permeable-Phenotype (%): 4%
  Population Mitochondria Different-Phenotype (%): 0%
  Population Mitotic Cells (%): 76%
  Population Normal (%): 52%
  Population Pyknosed Nuclei (%): 32%
  Population Tubulin-Different-Phenotype (%): 34%
  Total Cell Count: 426
